Compounds with a hit are over-represented: about 2.1% of the library has one in this group of screens.
DNMT1 block: human DNMT1 methyltransferase inhibitors, primary screen, biochemical, molecular beacon, fluorescence, HinP1I cleavage, uHTS | DNA (cytosine-5)-methyltransferase 1 (Homo sapiens), P26358 | inhibition (reported as % activation of signal), % at 10 µM | 360,000 compounds, 0.83% hits | AID 588458, 2011; in the data active means inhibition above about 50%
Target sequence (P26358 504-1616 limits assumed): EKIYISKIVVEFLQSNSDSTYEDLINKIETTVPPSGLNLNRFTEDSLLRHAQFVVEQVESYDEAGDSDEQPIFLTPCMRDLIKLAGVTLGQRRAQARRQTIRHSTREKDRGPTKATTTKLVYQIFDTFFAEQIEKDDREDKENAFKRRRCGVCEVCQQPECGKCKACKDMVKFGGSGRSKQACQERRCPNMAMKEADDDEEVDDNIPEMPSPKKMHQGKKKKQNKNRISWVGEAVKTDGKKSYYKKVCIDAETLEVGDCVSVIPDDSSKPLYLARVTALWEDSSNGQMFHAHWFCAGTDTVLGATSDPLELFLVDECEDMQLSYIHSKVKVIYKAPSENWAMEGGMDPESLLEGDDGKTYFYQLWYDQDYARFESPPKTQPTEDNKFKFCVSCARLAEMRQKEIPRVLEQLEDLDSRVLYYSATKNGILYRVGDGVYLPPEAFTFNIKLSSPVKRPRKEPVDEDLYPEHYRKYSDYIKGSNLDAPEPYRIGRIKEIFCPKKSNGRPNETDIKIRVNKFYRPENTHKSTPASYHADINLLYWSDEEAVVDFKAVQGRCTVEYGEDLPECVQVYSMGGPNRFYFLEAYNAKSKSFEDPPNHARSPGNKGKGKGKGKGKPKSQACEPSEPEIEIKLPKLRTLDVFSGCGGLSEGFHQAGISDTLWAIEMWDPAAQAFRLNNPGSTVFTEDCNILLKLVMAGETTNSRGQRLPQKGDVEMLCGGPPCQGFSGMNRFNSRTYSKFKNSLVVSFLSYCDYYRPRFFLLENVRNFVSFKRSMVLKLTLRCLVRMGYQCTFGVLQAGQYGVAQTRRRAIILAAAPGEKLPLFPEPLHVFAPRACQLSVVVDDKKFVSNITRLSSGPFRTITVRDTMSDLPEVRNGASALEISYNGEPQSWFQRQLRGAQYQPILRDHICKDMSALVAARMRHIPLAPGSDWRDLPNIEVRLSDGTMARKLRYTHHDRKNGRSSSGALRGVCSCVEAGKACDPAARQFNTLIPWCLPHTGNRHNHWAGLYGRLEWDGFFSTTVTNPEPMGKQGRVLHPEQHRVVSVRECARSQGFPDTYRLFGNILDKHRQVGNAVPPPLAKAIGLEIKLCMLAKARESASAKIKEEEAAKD
STEP block: STEP phosphatase inhibitors, primary screen, biochemical, fluorescence intensity, uHTS; Tyrosine-protein phosphatase non-receptor type 5 (Homo sapiens), P54829; recombinant STEP, OMFP fluorogenic substrate; inhibition, % at 20 µM; 360,000 compounds, 0.25% hits; AID 588621, 2011;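 active means inhibition at 20 µM, scaled per plate between control wells, above about 37%, limit read from the data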;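 further: 0% = DMSO with enzyme and substrate and 100% = substrate only without enzyme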
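medium = Bis-Tris buffer pH 6.0, 2.5 mM DTT, 0.005% Tween 20 | test system = STEP (striatal-enriched tyrosine phosphatase) enzyme, cell-free | measure = normalized % inhibition | compound dosing = 20 µM, 1% DMSO | also added = 25 µM OMFP | schedule = reaction 20 min, ambient temperature | measured by = fluorescence read at 480 nm ex / 540 nm em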
Scp-1 inhibitor: Scp-1 phosphatase inhibitors, primary screen, biochemical, colorimetric, uHTS. Recombinant Scp1, phosphopeptide, malachite green phosphate absorbance. Carboxy-terminal domain RNA polymerase II polypeptide A small phosphatase 1 (Homo …. inhibition, % at 20 µM. 340,000 compounds, 0.88% hits;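 active means inhibition above about 50% at 20 µM, limit read from the data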;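 further: plate controls were DMSO wells with enzyme for no effect and wells lacking enzyme for full effect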
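Incubation: 45 min enzyme reaction at room temperature / System: truncated SCP-1 phosphatase (76-261aa) / Reagent: Phospho 17-mer peptide substrate / Buffer or medium: Acidic Tris acetate buffer with magnesium and detergent / Signal: absorbance at 630 nm / Doses: one concentration, 20 µM, with 1.0% DMSO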
GRK2 inh: compounds blocking aptamer binding on GRK2 – biochemical, human GRK2, bead flow cytometry, HTS, primary screen; FAM-aptamer displacement from GRK2; inhibition of aptamer binding, % at 10 µM; 330,000 compounds, 0.59% hits;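 active means inhibition of aptamer binding above 40%, roughly 3 SD of noise, on plates passing a quality check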;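 further: median bead fluorescence of bound FAM aptamer so fluorescent compounds give negative values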
SUMO1-SIM PPI: modulators of SUMO1 protein-protein interactions, primary screen, biochemical, uHTS. 360,000 compounds, 0.33% hits. AID 602429, 2012. SUMO1 binding to a labelled peptide, TR-FRET, 1 h. Small ubiquitin-related modifier 1 (Homo sapiens), P63165. inhibition, % at 20 µM; in the data active means inhibition above about 37%
LMPTP block: LMPTP phosphatase inhibitors, primary screen, biochemical, fluorescence intensity, uHTS. 360,000 compounds, 0.22% hits. recombinant LMPTP-A, OMFP fluorogenic substrate. Low molecular weight phosphotyrosine protein phosphatase (Homo sapiens), P24666. inhibition, % at 20 µM;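 active means compounds that cut the enzyme signal by at least half of the control window in the single-dose screen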;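 further: plate controls were DMSO wells with enzyme plus substrate for no effect and substrate without enzyme for full effect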
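Test system – LMPTP-A enzyme · Amount – LMPTP-A at 0.625 nM final in the reaction · Buffer or medium – Bis-Tris pH 6.0, DTT, detergent · Reagent – OMFP 400 µM · Doses – single 20 µM dose · Schedule – reaction 50 min, room temperature, dark · Detection – fluorescence intensity of OMFP turnover product · Evaluation – percent inhibition versus substrate-only and uninhibited controls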
The depositor's hits bear a star.

O=c1[nH]c2ccccc2n1C1CCN(C(c2cc3ccccc3o2)c2nnnn2Cc2ccccc2)CC1 (configuration not stated) was read as DNMT1 block -12, STEP block 1, SUMO1-SIM PPI -12 and LMPTP block 4.
CCOc1ccc(N2C(=O)/C(=C/c3ccco3)C(=O)NC2=S)cc1 was read as DNMT1 block 49, STEP block 100*, Scp-1 inhibitor 94*, GRK2 inh 20, SUMO1-SIM PPI 114* and LMPTP block 92*.
CCCN1CCC2(CC1)NC(CO)(CO)CO2 was read as DNMT1 block 1, STEP block 0, Scp-1 inhibitor 0, GRK2 inh 0, SUMO1-SIM PPI -4 and LMPTP block -4.
For CCOC(=O)[C@]12Cc3c(cc(OC)c(OC)c3OC)[C@H]1N(C)C(=O)c1ccccc12 the results were SUMO1-SIM PPI 6 and LMPTP block 0.
Screening CSc1nc(N)c(N=Nc2ccc([As](=O)(O)O)cc2)c(=O)[nH]1 returned DNMT1 block 18, STEP block 0, Scp-1 inhibitor 16, GRK2 inh 5, SUMO1-SIM PPI 39* and LMPTP block 43.
Screening COc1ccc(/C=N/N=C(/N)N[N+](=O)[O-])c(OC)c1 returned DNMT1 block 3, STEP block 1, Scp-1 inhibitor 0, GRK2 inh 1, SUMO1-SIM PPI -10 and LMPTP block -1.
NC(Cc1ccccc1)c1nn[nH]n1 (configuration not stated) was read as DNMT1 block -3, STEP block 2, Scp-1 inhibitor -7, SUMO1-SIM PPI 1 and LMPTP block -2.
For C=CCC1(CC)C(=O)NC(=S)NC1=O the results were DNMT1 block 2, STEP block -1, Scp-1 inhibitor 7, SUMO1-SIM PPI 42* and LMPTP block -1.
`CCCCn1c(NS(=O)(=O)c2ccccc2)c(C(=O)OCC)c2nc3ccccc3nc21` gave DNMT1 block 68*, STEP block 3, Scp-1 inhibitor -14, GRK2 inh 0, SUMO1-SIM PPI 49* and LMPTP block 9.
Screening c1coc(CN2Cc3ccccc3-n3nncc3C2)c1 returned DNMT1 block 1, STEP block -5, SUMO1-SIM PPI 3 and LMPTP block -2.
For Cc1ccccc1N1C(=O)/C(=C/c2ccco2)C(=O)NC1=S the results were GRK2 inh 100*.
`CN1C(=O)NC(=O)/C(=C/c2ccc([N+](=O)[O-])o2)C1=O` gave Scp-1 inhibitor 62* and GRK2 inh 0.
Screening COc1ccc(OC)c(N2C(=O)NC(=O)/C(=C\c3ccc([N+](=O)[O-])s3)C2=O)c1 returned DNMT1 block 16, STEP block 4, Scp-1 inhibitor 3, GRK2 inh 6, SUMO1-SIM PPI 48* and LMPTP block 5.
CC1(C)C2([N+](=O)[O-])CN3CN(C2)CC1([N+](=O)[O-])C3 was read as DNMT1 block 6, STEP block 1, Scp-1 inhibitor 7, GRK2 inh 0, SUMO1-SIM PPI 39* and LMPTP block -1.
`CCOC(=O)c1cc2cc(OC)ccc2n1C1CCN(Cc2ccccc2)CC1` gave SUMO1-SIM PPI -6 and LMPTP block 2.
For O=C1NCN(c2ccccc2)C12CCN(C(c1nnnn1-c1ccc3c(c1)OCCO3)C1CC1)CC2 (configuration not stated) the results were DNMT1 block -7, STEP block 2, SUMO1-SIM PPI 2 and LMPTP block 1.
`O=c1[nH]c(=S)n(-c2cccc(Cl)c2)c(O)c1C=NCCN1CCNCC1` gave DNMT1 block 0, STEP block 0, Scp-1 inhibitor -9, GRK2 inh 0, SUMO1-SIM PPI -2 and LMPTP block -6.
`C[n+]1c(-c2ccccc2)c2cc(N)ccc2c2ccc(N)cc21` gave DNMT1 block 61*, STEP block 6, Scp-1 inhibitor -4, GRK2 inh 36, SUMO1-SIM PPI 46* and LMPTP block 81*.
`Cc1cc(/C=C2\C(=O)NC(=O)N(c3ccc(F)cc3)C2=O)c(C)n1-c1cccc(C(=O)O)c1` gave DNMT1 block 37, STEP block 2, Scp-1 inhibitor 11, GRK2 inh 8, SUMO1-SIM PPI 23 and LMPTP block -1.
`CCOC(=O)[C@]12Cc3cc(OC)ccc3[C@H]1N(C1CCCCC1)C(=O)c1ccccc12` gave SUMO1-SIM PPI 8 and LMPTP block 0.
`COc1ccc(C(c2nnnn2C(C)(C)C)N2CCC3(CC2)C(=O)NCN3c2ccccc2)cc1` (configuration not stated) gave DNMT1 block -6, STEP block 6, SUMO1-SIM PPI 10 and LMPTP block 5.
O=C1NC(=O)N(c2ccccc2)C(=O)/C1=C\c1ccc([N+](=O)[O-])o1 was read as GRK2 inh 93*.
For Cc1cc(/C=C2\C(=O)NC(=O)N(c3ccccc3)C2=O)c(C)n1-c1ccc(C(=O)O)c(Cl)c1 the results were DNMT1 block 40, STEP block 46*, Scp-1 inhibitor 40, GRK2 inh 31, SUMO1-SIM PPI -3 and LMPTP block 1.
`CCOP(=O)(OCC)C1(O)C(=O)Nc2ccccc21` (configuration not stated) gave DNMT1 block 8, STEP block -2, Scp-1 inhibitor -1, GRK2 inh 2, SUMO1-SIM PPI -6 and LMPTP block -2.
CCOC(=O)[C@]12Cc3cc(C)ccc3[C@H]1N(C)C(=O)c1cc(OC)ccc12 was read as SUMO1-SIM PPI 4 and LMPTP block 1.
O=C1NC(=O)C(C2CCCCCC2)C(=O)N1 was read as DNMT1 block -8, STEP block 2, Scp-1 inhibitor 3, SUMO1-SIM PPI -2 and LMPTP block 0.
Screening O=C1Nc2ccccc2/C1=C/c1cnc[nH]1 returned DNMT1 block 0, STEP block 2, Scp-1 inhibitor 82*, GRK2 inh 3, SUMO1-SIM PPI -11 and LMPTP block -1.

Assay outcomes deposited in PubChem BioAssay by several laboratories.
